Test results taken from ChEMBL document CHEMBL2424574, “Structure-activity relationships and pharmacophore model of a noncompetitive pyrazoline containing class of GluN2C/GluN2D selective antagonists” (J Med Chem, 2013).

Assays:
Plasma [1] = test: Metabolic stability in mouse plasma after 2 hrs; format: ADME, cell-free
Summary of the method: (§1)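 Stability followed in human, rat or mouse plasma over a 2-hour time course.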

Plasma [2] = test: Metabolic stability in rat plasma after 2 hrs; format: ADME, cell-free; summary of the method: as §1
[3] = target: Kappa-type opioid receptor (Homo sapiens, UniProt P41145); test: Inhibition of kappa-type opioid receptor (unknown origin)
Sequence of Kappa-type opioid receptor (P41145 whole entry): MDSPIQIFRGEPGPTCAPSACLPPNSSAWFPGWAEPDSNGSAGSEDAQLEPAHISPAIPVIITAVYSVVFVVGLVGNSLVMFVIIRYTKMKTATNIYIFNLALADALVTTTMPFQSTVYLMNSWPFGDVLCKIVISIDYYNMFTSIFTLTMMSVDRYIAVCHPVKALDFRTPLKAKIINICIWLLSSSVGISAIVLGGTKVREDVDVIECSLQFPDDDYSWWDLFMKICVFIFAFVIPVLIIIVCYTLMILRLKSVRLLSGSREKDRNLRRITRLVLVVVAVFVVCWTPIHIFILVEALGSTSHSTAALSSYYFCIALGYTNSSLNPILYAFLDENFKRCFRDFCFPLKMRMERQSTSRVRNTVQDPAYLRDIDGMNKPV
Summary of the method: (§2)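 Radioligand panel screening was run through the NIMH Psychoactive Drug Screening Program with compounds at 5 µM.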

[4] = target: 5-hydroxytryptamine receptor 6 (Homo sapiens, UniProt P50406); test: Inhibition of 5HT6 receptor (unknown origin); summary of the method: as §2
Sequence of 5-hydroxytryptamine receptor 6 (P50406 whole entry): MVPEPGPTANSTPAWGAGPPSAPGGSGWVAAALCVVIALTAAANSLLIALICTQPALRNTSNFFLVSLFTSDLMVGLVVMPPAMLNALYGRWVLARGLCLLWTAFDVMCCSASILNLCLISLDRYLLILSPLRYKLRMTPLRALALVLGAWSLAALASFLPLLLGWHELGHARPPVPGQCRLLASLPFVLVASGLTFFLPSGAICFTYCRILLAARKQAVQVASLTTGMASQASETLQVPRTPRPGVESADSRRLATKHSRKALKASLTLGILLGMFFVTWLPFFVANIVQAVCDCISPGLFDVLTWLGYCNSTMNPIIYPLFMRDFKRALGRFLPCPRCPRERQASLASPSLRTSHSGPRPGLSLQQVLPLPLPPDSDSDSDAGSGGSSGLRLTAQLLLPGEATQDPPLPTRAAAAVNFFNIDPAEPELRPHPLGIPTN

[5] = target: Glutamate receptor ionotropic, NMDA 2A (Rattus norvegicus, UniProt P35439+Q00959); test: Negative allosteric modulation of recombinant rat GluN2A receptor expressed in Xenopus laevis oocytes by two-electrode voltage clamp method; format: cell-based, Oocyte
Summary of the method: (§3)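 Two-electrode voltage clamp of Xenopus oocytes expressing rat GluN1 with GluN2A, 2B, 2C or 2D. Holding potential −40 mV in recording solution (mM: 90 NaCl, 1 KCl, 0.5 BaCl2, 0.005 EDTA, 10 HEPES, pH 7.4, 23 °C). Compounds diluted from 20 mM DMSO stocks to 0.05–0.1% final DMSO. IC50 from a Hill fit to the averaged composite concentration–response curve, 5–24 oocytes from 2–4 frogs.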

[6] = target: Glutamate receptor ionotropic, NMDA 2C (Rattus norvegicus, UniProt P35439+Q00961); test: Negative allosteric modulation of recombinant rat GluN2C receptor expressed in Xenopus laevis oocytes by two-electrode voltage clamp method; format: cell-based, Oocyte; summary of the method: as §3
Sequence of Glutamate receptor ionotropic, NMDA 2C (Q00961 whole entry, one chain of several): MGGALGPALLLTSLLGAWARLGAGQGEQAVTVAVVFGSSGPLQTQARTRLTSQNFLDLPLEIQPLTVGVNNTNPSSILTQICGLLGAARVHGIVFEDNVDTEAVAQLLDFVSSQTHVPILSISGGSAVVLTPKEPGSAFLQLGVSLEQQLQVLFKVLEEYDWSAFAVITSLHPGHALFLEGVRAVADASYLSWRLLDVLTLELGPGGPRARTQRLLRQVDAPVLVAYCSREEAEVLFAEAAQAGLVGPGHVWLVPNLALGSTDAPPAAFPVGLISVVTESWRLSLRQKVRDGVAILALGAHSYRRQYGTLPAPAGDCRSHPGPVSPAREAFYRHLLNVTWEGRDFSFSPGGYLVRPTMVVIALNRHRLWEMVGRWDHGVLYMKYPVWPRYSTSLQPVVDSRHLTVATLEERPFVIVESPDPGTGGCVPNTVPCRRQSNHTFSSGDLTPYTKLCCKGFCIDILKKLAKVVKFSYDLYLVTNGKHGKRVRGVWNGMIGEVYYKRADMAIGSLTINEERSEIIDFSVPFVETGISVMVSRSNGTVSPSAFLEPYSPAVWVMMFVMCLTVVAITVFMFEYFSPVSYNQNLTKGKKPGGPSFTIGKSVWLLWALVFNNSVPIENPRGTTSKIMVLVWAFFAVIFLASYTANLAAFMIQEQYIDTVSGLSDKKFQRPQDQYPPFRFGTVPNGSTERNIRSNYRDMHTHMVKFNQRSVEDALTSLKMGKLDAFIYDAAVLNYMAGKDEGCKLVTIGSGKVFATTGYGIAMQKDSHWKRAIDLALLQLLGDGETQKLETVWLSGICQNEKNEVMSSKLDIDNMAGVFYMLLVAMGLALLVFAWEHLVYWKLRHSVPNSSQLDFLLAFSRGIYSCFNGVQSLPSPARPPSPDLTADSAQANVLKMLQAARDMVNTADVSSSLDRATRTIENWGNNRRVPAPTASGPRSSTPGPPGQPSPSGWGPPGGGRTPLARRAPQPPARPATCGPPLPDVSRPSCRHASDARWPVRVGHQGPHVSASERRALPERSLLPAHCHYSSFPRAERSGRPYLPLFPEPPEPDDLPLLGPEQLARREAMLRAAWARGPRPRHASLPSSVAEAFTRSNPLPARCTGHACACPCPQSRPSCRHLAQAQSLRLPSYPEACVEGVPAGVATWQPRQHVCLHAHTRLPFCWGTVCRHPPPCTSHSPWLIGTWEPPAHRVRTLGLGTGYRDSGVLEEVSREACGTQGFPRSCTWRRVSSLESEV

[7] = target: Glutamate receptor ionotropic, NMDA 2D (Rattus norvegicus, UniProt P35439+Q62645); test: Negative allosteric modulation of recombinant rat GluN2D receptor expressed in Xenopus laevis oocytes by two-electrode voltage clamp method; format: cell-based, Oocyte; summary of the method: as §3
[8] = target: Glutamate receptor 4 (Homo sapiens) (UniProt P48058); test: Inhibition of GluA4 receptor (unknown origin) expressed in Xenopus laevis oocytes assessed as inhibition of glutamate-induced current at 3 uM by two-electrode voltage clamp method; values are per cent of control; conditions: Oocyte
Sequence of Glutamate receptor 4 (Homo sapiens) (P48058 whole entry): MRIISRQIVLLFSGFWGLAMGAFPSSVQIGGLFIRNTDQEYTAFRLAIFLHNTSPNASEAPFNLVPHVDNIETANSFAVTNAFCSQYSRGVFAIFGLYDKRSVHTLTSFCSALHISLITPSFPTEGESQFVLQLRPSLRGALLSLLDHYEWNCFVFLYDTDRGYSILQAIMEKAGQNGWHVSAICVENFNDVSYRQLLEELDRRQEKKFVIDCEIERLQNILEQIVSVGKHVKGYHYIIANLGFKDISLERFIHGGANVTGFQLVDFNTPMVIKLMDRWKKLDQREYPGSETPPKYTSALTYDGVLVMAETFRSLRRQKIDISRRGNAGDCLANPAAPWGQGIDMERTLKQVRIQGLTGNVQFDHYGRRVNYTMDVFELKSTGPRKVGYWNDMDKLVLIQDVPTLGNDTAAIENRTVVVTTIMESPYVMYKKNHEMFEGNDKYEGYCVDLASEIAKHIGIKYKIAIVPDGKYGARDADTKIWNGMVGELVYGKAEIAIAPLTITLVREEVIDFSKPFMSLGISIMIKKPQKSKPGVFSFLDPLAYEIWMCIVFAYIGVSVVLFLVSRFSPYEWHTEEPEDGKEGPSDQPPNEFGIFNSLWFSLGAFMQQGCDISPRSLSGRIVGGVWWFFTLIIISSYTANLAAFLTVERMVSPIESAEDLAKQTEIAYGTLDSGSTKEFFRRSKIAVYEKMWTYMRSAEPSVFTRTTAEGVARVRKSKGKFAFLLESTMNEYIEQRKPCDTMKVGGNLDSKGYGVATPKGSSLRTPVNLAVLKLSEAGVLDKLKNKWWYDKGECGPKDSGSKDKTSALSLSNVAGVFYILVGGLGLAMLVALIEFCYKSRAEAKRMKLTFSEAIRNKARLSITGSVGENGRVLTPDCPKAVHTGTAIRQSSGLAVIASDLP

[9] = target: Glutamate receptor 2 (Homo sapiens) (UniProt P42262); test: Inhibition of GluA2 receptor (unknown origin) expressed in Xenopus laevis oocytes assessed as inhibition of glutamate-induced current at 3 uM by two-electrode voltage clamp method; values are per cent of control; conditions: Oocyte
Sequence of Glutamate receptor 2 (Homo sapiens) (P42262 whole entry): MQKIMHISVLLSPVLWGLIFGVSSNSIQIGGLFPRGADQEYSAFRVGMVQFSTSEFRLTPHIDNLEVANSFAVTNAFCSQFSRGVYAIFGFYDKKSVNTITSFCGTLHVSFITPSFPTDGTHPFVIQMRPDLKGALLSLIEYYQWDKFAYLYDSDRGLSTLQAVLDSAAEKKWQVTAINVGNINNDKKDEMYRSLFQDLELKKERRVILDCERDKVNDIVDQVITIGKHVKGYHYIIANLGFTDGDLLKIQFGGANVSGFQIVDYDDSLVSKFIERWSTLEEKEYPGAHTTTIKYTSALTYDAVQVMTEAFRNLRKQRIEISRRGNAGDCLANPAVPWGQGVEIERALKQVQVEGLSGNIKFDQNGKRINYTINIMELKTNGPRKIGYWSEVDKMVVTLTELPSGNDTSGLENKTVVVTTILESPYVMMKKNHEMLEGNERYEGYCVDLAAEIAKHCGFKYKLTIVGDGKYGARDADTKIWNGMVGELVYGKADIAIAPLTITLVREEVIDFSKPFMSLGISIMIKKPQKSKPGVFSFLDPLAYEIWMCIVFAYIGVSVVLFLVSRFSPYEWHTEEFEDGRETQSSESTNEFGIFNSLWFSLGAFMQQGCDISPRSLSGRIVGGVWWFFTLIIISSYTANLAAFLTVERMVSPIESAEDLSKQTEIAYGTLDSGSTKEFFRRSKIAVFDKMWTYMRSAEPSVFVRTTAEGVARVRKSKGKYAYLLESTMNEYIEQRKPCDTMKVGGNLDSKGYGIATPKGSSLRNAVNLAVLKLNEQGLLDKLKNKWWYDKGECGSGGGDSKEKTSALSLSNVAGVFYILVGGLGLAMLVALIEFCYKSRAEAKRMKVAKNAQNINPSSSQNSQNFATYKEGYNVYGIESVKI

[10] = target: Glutamate receptor 1 (Homo sapiens) (UniProt P42261); test: Inhibition of GluA1 receptor (unknown origin) expressed in Xenopus laevis oocytes assessed as inhibition of glutamate-induced current at 3 uM by two-electrode voltage clamp method; values are per cent of control; conditions: Oocyte
[11] = target: Ionotropic glutamate receptor kainate 2/5 (Homo sapiens) (UniProt Q16478+Q13002); test: Inhibition of GluK2/GluK5 receptor (unknown origin) expressed in Xenopus laevis oocytes assessed as inhibition of AMPA-induced current at 3 uM by two-electrode voltage clamp method; values are per cent of control; conditions: Oocyte
[12] = target: P2X purinoceptor 2 (Homo sapiens) (UniProt Q9UBL9); test: Inhibition of human purinergic receptor P2X subunit-2 expressed in Xenopus laevis oocytes assessed as inhibition of ATP-induced current at 3 uM by two-electrode voltage clamp method; values are per cent of control; conditions: Oocyte
Sequence of P2X purinoceptor 2 (Homo sapiens) (Q9UBL9 whole entry): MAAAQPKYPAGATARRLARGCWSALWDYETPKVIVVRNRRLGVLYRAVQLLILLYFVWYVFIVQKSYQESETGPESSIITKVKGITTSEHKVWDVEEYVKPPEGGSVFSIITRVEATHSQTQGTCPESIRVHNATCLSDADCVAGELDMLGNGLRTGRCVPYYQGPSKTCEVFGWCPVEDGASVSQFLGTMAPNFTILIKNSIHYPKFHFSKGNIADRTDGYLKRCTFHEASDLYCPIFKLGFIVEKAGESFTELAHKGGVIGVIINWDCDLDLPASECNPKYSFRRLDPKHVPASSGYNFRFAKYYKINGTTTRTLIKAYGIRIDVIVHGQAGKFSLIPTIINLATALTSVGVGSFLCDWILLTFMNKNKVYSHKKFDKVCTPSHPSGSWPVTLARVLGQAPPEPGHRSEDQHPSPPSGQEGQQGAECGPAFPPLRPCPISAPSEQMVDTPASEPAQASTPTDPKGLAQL

[13] = target: 5-hydroxytryptamine receptor 3A (Homo sapiens) (UniProt P46098); test: Inhibition of serotonin 5-HT3A receptor (unknown origin) expressed in Xenopus laevis oocytes assessed as inhibition of serotonin-induced current at 3 uM by two-electrode voltage clamp method; values are per cent of control; conditions: Oocyte
Sequence of 5-hydroxytryptamine receptor 3A (Homo sapiens) (P46098 whole entry): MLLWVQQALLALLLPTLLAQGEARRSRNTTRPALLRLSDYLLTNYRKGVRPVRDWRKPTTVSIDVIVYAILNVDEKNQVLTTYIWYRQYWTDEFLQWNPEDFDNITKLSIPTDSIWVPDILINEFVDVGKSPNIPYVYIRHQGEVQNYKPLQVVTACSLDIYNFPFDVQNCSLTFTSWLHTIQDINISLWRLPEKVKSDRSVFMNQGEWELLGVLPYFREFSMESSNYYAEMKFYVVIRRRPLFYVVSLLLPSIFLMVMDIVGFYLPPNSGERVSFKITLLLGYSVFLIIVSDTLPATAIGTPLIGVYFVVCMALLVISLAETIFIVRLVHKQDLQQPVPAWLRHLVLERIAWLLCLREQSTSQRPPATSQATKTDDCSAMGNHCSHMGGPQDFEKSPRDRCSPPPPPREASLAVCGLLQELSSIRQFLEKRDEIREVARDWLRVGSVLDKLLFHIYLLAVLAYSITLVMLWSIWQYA

[14] = target: Ionotropic glutamate receptor NMDA 1/2D (Homo sapiens) (UniProt Q05586+O15399); test: Inhibition of GluN1/GluN2D receptor (unknown origin) expressed in Xenopus laevis oocytes assessed as inhibition of glutamate/glycine-induced current at 3 uM by two-electrode voltage clamp method; values are per cent of control; conditions: Oocyte
[15] = target: Glutamate NMDA receptor; GRIN1/GRIN2B (Homo sapiens) (UniProt Q05586+Q13224); test: Inhibition of GluN1/GluN2B receptor (unknown origin) expressed in Xenopus laevis oocytes assessed as inhibition of glutamate/glycine-induced current at 3 uM by two-electrode voltage clamp method; values are per cent of control; conditions: Oocyte
[16] = target: Glutamate NMDA receptor; GRIN1/GRIN2A (Homo sapiens) (UniProt Q05586+Q12879); test: Inhibition of GluN1/GluN2A receptor (unknown origin) expressed in Xenopus laevis oocytes assessed as inhibition of glutamate/glycine-induced current at 3 uM by two-electrode voltage clamp method; values are per cent of control; conditions: Oocyte
[17] = target: Glycine receptor subunit alpha-1 (Homo sapiens) (UniProt P23415); test: Inhibition of glycine receptor subunit alpha-1 (unknown origin) expressed in Xenopus laevis oocytes assessed as inhibition of glycine-induced current at 3 uM by two-electrode voltage clamp method; values are per cent of control; conditions: Oocyte
[18] = target: Neuronal acetylcholine receptor; alpha3/beta4 (Homo sapiens) (UniProt P30926+P32297); test: Inhibition of human nicotinic acetylcholine receptor subunit alpha-3 beta-4 expressed in Xenopus laevis oocytes assessed as inhibition of acetylcholine-induced current at 3 uM by two-electrode voltage clamp method; values are per cent of control; conditions: Oocyte
[19] = target: Neuronal acetylcholine receptor; alpha4/beta2 (Homo sapiens) (UniProt P17787+P43681); test: Inhibition of human nicotinic acetylcholine receptor subunit alpha-4 beta-2 expressed in Xenopus laevis oocytes assessed as inhibition of acetylcholine-induced current at 3 uM by two-electrode voltage clamp method; values are per cent of control; conditions: Oocyte
Oocyte = test: Inhibition of gamma-aminobutyric acid receptor A […] (unknown origin) expressed in Xenopus laevis oocytes assessed as inhibition of GABA-induced current at 3 uM by two-electrode voltage clamp method; values are per cent of control; conditions: Homo sapiens
[20] = target: Nicotinic acetylcholine receptor alpha1/beta1/gamma/delta (Mus musculus) (UniProt P04756+P09690+P02716+P04760); test: Inhibition of mouse nicotinic acetylcholine receptor subunit alpha1beta1gammadelta expressed in Xenopus laevis oocytes assessed as inhibition of acetylcholine-induced current at 3 uM by two-electrode voltage clamp method; values are per cent of control; conditions: Oocyte
[21] = target: Neuronal acetylcholine receptor; alpha9/alpha10 (Homo sapiens) (UniProt Q9UGM1+Q9GZZ6); test: Inhibition of nicotinic acetylcholine receptor subunit alpha-9 alpha-10 (unknown origin) expressed in Xenopus laevis oocytes assessed as inhibition of acetylcholine-induced current at 3 uM by two-electrode voltage clamp method; values are per cent of control; conditions: Oocyte

| SMILES | Stability (Plasma [1]) | Stability (Plasma [2]) | Ki [3] | Ki [4] | IC50 [5] | IC50 [6] | IC50 [7] | residual activity [8] | residual activity [9] | residual activity [10] | residual activity [11] | residual activity [12] | residual activity [13] | residual activity [14] | residual activity [15] | residual activity [16] | residual activity [17] | residual activity [18] | residual activity [19] | residual activity (Oocyte) | other results |
| --- | --- | --- | --- | --- | --- | --- | --- | --- | --- | --- | --- | --- | --- | --- | --- | --- | --- | --- | --- | --- | --- |
| O=C(O)CCC(=O)N1N=C(c2c(-c3ccc(Cl)cc3)c3ccccc3[nH]c2=O)CC1c1ccc(Cl)cc1 (racemic) | Stable | Stable | > 10000 nM | > 10000 nM | 21000 nM | 770 nM | 440 nM | 96% | 98% | 97% | 97% | 113% | 95% | 14% | 79% | 89% | 101% | 77% | 79% | 97% | residual activity [20]: 94%; residual activity [21]: 67% |
| O=C(O)/C=C/C(=O)N1N=C(c2c(-c3ccc(Br)cc3)c3ccccc3[nH]c2=O)CC1c1ccc(Cl)cc1 (racemic) | Stable | Stable | > 10000 nM | > 10000 nM | 4300 nM | 200 nM | 190 nM | 97% | 96% | 99% | 95% | 100% | 95% | 14% | 98% | 89% | 99% | 87% | 82% | 95% | residual activity [20]: 98%; residual activity [21]: 72% |
